ChEMBL document CHEMBL1152662, “Synthesis and biological evaluation of novel 2-(substituted phenylaminocarbonylmethylthio)-6-(2,6-dichlorobenzyl)-pyrimidin-4(3H)-ones as potent HIV-1 NNRTIs” (Bioorg Med Chem, 2009)

Columns and labels:
[1] = tested on: Human immunodeficiency virus 1; test: Antiviral activity against HIV1 3B infected in human MT4 cells assessed as inhibition of virus-induced cytopathic effect after 5 days by MTT assay; type: functional, organism-based; details: Human immunodeficiency virus 1, 3B, MT4, 120 h
How it was run: (§1)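 Compounds added at start in triplicate wells (stocks at 10× final) as serial fivefold dilutions; MT-4 cells at 6 × 10⁵ cells/mL infected with HIV-1 IIIB or HIV-2 ROD. Viability read by MTT 5 days post-infection at 540 and 690 nm, median OD of three wells. EC50 is the concentration giving 50% protection against virus-induced cytotoxicity.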

[2] = tested on: Human immunodeficiency virus 2; test: Antiviral activity against HIV2 ROD infected in human MT4 cells assessed as inhibition of virus-induced cytopathic effect after 5 days by MTT assay; type: functional, organism-based; details: Human immunodeficiency virus 2, ISOLATE ROD, MT4, 120 h; how it was run: as §1
[3] = Cytotoxicity against mock-infected human MT4 cells after 5 days by MTT assay; type: cell-based
How it was run: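 Mock-infected MT-4 cells (6 × 10⁵ cells/mL) exposed in triplicate to serial fivefold dilutions, added at start from stocks at 10× final concentration. Viability measured by MTT after 5 days, absorbance at 540 and 690 nm, median OD of three wells. CC50 is the concentration lowering OD540 of mock-infected control by 50%.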

[4] = Selectivity index, ratio of CC50 for mock-infected human MT4 cells to EC50 for HIV1 3B infected in human MT4 cells; type: toxicity, cell-based; details: read-out: Ratio CC50/EC50
How it was run: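 Selectivity index calculated as CC50 over EC50, both from 5-day MTT viability readings in MT-4 cells, mock-infected or HIV-1 IIIB-infected, run in parallel triplicate wells.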

| Structure (SMILES) | EC50 [1] [µM] | EC50 [2] [µM] | CC50 at 120 h [3] [µM] | selectivity ratio [4] |
| --- | --- | --- | --- | --- |
| Cc1c(Cc2c(Cl)cccc2Cl)nc(SCC(=O)Nc2ccc(Cl)cc2)[nH]c1=O | 0.32 | > 267 | > 267 | > 836 |
| O=C(CSc1nc(Cc2c(Cl)cccc2Cl)cc(=O)[nH]1)Nc1ccc(Br)cc1 | 0.74 | > 22.8 | 22.8 | 31 |
| Cc1c(Cc2c(Cl)cccc2Cl)nc(SCC(=O)Nc2ccc(Br)cc2)[nH]c1=O | 0.18 | > 244 | > 244 | > 1330 |
| O=C(CSc1nc(Cc2c(Cl)cccc2Cl)cc(=O)[nH]1)Nc1ccc(Cl)c(Cl)c1 | ≥ 84.6 | > 19.6 | 19.6 | – |
| Cc1ccc(NC(=O)CSc2nc(Cc3c(Cl)cccc3Cl)cc(=O)[nH]2)cc1 | 0.88 | > 47.4 | ≥ 47.4 | ≥ 54 |
| COc1ccc(NC(=O)CSc2nc(Cc3c(Cl)cccc3Cl)cc(=O)[nH]2)cc1 | 0.92 | > 25.2 | 25.5 | 28 |
| Cc1c(Cc2c(Cl)cccc2Cl)nc(SCC(=O)Nc2ccc([N+](=O)[O-])cc2)[nH]c1=O | 0.99 | ≥ 45.8 | > 261 | > 264 |
| Cc1c(Cc2c(Cl)cccc2Cl)nc(SCC(=O)Nc2ccc(F)c(Cl)c2)[nH]c1=O | ≥ 41.1 | > 257 | > 257 | ≥ 1 |
| Cc1c(Cc2c(Cl)cccc2Cl)nc(SCC(=O)Nc2ccc(Cl)c(Cl)c2)[nH]c1=O | ≥ 2.82 | > 248 | > 248 | ≥ 88 |
| O=C(CSc1nc(Cc2c(Cl)cccc2Cl)cc(=O)[nH]1)Nc1ccc(Cl)cc1 | 0.95 | > 24.8 | 24.8 | 23 |
| COc1ccc(NC(=O)CSc2nc(Cc3c(Cl)cccc3Cl)c(C)c(=O)[nH]2)cc1 | 2.74 | > 10.8 | 10.8 | 4 |
| Cc1c(Cc2c(Cl)cccc2Cl)nc(SCC(=O)Nc2ccc(F)c(F)c2)[nH]c1=O | 0.69 | > 266 | > 266 | > 387 |
| O=C(CSc1nc(Cc2c(Cl)cccc2Cl)cc(=O)[nH]1)Nc1ccc(F)c(Cl)c1 | > 264 | > 264 | > 264 | < 1 |
| COc1ccc(NC(=O)CSc2nc(Cc3c(Cl)cccc3Cl)cc(=O)[nH]2)cc1OC | 4.48 | > 166 | 166 | 28 |
| O=C(CSc1nc(Cc2c(Cl)cccc2Cl)cc(=O)[nH]1)Nc1ccc([N+](=O)[O-])cc1 | 2.07 | > 269 | > 269 | > 130 |
| O=C(CSc1nc(Cc2c(Cl)cccc2Cl)cc(=O)[nH]1)Nc1ccc(F)c(F)c1 | > 274 | > 274 | > 274 | ≥ 1 |
| COc1ccc(NC(=O)CSc2nc(Cc3c(Cl)cccc3Cl)c(C)c(=O)[nH]2)cc1OC | 1.45 | > 253 | > 253 | > 175 |
